Data on two compounds can be found in ChEMBL document CHEMBL1141286, “Benzochromenones from the marine crinoid Comantheria rotula inhibit hypoxia-inducible factor-1 (HIF-1) in cell-based reporter assays and differentially suppress the growth of certain tumor cell lines” (J Nat Prod, 2007).

Calls of active or inactive are those of the source. The calls are words filed in the database; no cut-off is given here. Some results are limits rather than exact numbers.

Assay [1] is described as follows: Inhibition of HIF1 activation in PC3 cells by TK-luciferase assay. As to conditions: Homo sapiens, PC-3. It is filed as cell-based. The method in brief:
(§1)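 HIF-1 reporter (pHRE-TK-Luc) assays in transfected PC-3 or T47D cells; HIF-1 induced by hypoxia or by the hypoxia mimetic 1,10-phenanthroline (10 μM); compounds at half-log concentrations; luciferase activity measured; IC50 from experiments in triplicate.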

A short description of assay [2]: Inhibition of 1,10-phenanthroline-induced HIF1 activation in PC3 cells by TK-luciferase assay. It is filed as cell-based. The settings on record: Homo sapiens, PC-3. The procedure, abridged: as §1
Assay [3] concerns the target Hypoxia inducible factors; HIF-1-alpha, HIF-2-alpha (Homo sapiens, UniProt Q16665+Q99814). As to the kind of experiment: Inhibition of HIF1 activation in human T47D cells by TK-luciferase assay. It is filed as cell-based. The procedure, abridged:
as §1

Assay [4] relates to T47D. The assay can be described thus: Inhibition of 1,10-phenanthroline-induced VEGF protein secretion in human T47D cells at 10 uM after 16 hrs by ELISA. The class given is functional, cell-based. The procedure, abridged:
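T47D cells stimulated with 1,10-phenanthroline, compound at 10 μM; secreted VEGF in conditioned media by ELISA, normalized to cell-lysate protein.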
In general terms: An ELISA detects its analyte on a solid surface through an enzyme-linked reagent.

Assay [5] in a line: Inhibition of 1,10-phenanthroline-induced HIF1 activation in T47D cells by TK-luciferase assay. It is filed as cell-based. The settings on record: Homo sapiens. The method in brief: as §1
Assay [6] in a line: DPPH radical scavenging activity relative to Trolox. It is filed as functional. Set-up: concentration or dose not given beside the values. The method in brief:
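Compounds were made up as DMSO stocks and diluted in isopropanol to a final 10 μM. Each was mixed with DPPH in isopropanol at 10 μM or 30 μM DPPH, and absorbance was read at 515 nm. Scavenging was calculated as [1 − OD515(compound)/OD515(control)] × 100, then expressed as a percentage of Trolox activity. One experiment was run in triplicate.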

Assay [7] in a line: Inhibition of luciferase at 30 uM. The method in brief: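 Purified recombinant firefly luciferase (QuantiLum, 46.8 μg mL−1) mixed with compound in passive lysis buffer containing BSA (1 mg mL−1); equal volume of luciferase substrate added, light output read; percentage inhibition relative to DMSO control; concentration-response curves up to 30 μM.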
The subject of assay [8] is T47D. As to the kind of experiment: Inhibition of hypoxia induced VEGF protein secretion in human T47D cells at 10 uM after 16 hrs by ELISA. On the set-up: scale not given: the % may be the effect or the level left. The class given is functional. The method in brief:
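Exponentially growing T47D cells exposed to hypoxia (1% O2) with compound (10 μM) for 16 hr; secreted VEGF protein in conditioned media by ELISA, normalized to protein in cell lysates (micro BCA).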

`CCCc1cc(=O)c2c(OC)c3c(OC)cc(O)cc3cc2o1` [NEOCOMANTHERIN]: the IC50 in assay [1] was determined as 3.2 µM; in assay [2] it was 3.7 µM; in assay [3] it was 2.7 µM; in assay [5], 1.9 µM. The result in the assay on T47D [4] was inactive. In assay [6], this compound yielded an Activity of 40%. In assay [7], this compound registered an inhibition of 48%.
Turning to `CCCc1cc(=O)c2c(O)cc3cc(O)cc(OC)c3c2o1` [COMAPARVIN], the IC50 was > 10 µM in assay [1], > 10 µM in assay [2], 3 µM in assay [3] and 3 µM in assay [5]. For the same compound, in the assay on T47D [8], the Activity is on record as 27%. Besides, the result in the assay on T47D [4] was inactive.

In general, IC50 refers to the point on the concentration scale where inhibition reaches its midpoint. As a reminder, the inhibition is the relative decrease from the control value, in per cent.
